# Experimental data of several laboratories.
# Lines come from different studies, so protocols differ.
Compound,tested on,observed,technique,strain,time,quantity,value
COC(=O)c1cc(-c2cccc(NC(=S)Nc3ccc(OC)cc3)c2)on1,Mycobacteroides chelonae,microbial growth,broth dilution,ATCC35752,48 h,MIC,> 64 µg/mL
CO[C@H]1/C=C/O[C@@]2(C)Oc3c(C)c(O)c4c(O)c(c(/C=N/N5CCN(C)CC5)c(O)c4c3C2=O)NC(=O)/C(C)=C\C=C\[C@H](C)[C@H](O)[C@@H](C)[C@@H](O)[C@@H](C)[C@H](OC(C)=O)[C@@H]1C,Mycobacteroides chelonae,microbial growth,,,72 h,MIC,< 0.78 µM
C#Cc1ccc(/C=C/c2nc3ccccc3c(=O)n2-c2cccc(O)c2)cc1,Enterococcus faecium,microbial growth,broth dilution,NCTC7171,,MIC,32 µg/mL
CC[C@H](C)[C@@H]([C@@H](CC(=O)N1CCC[C@H]1[C@H](OC)[C@@H](C)C(=O)N[C@@H](Cc1ccccc1)C(=O)O)OC)N(C)C(=O)[C@@H](NC(=O)[C@H](C(C)C)N(C)C(=O)CCc1cn(CCOCCOCCOCCOCC(=O)NCc2ccc(CN3C(=O)[C@H]4CC(=O)N[C@H](C(=O)O)CC(=O)NCC(=O)N[C@@H](CCCNC(=N)N)C(=O)NC[C@H]3C(=O)N4)cc2)nn1)C(C)C,M21,cell growth or viability,MTT,,72 h,IC50,> 1 µM
O=C(NOC[C@H](O)CO)c1ccc(F)c(F)c1Nc1ccc(I)cc1F,MB002,cell growth or viability,,,7 days,IC50,> 10 µM
O=c1c2ccccc2nc(/C=C/c2ccco2)n1-c1cccc(O)c1,Enterococcus faecium,microbial growth,broth dilution,NCTC7171,,MIC,> 128 µg/mL
O=C(Nc1cccc(-c2cc(C(=O)O)no2)c1)Nc1ccc(Cl)c(Cl)c1,Mycobacteroides chelonae,microbial growth,broth dilution,ATCC35752,48 h,MIC,> 64 µg/mL
N.N.[Cl][Pt][Cl],CCD 19Lu,cell growth or viability,,,48 h,IC50,84.4 µM
CCCCCCNC(=S)Nc1cccc(-c2cc(C(=O)OC)no2)c1,Mycobacteroides chelonae,microbial growth,broth dilution,ATCC35752,48 h,MIC,> 64 µg/mL
O=C1[O][Pt]2([NH][C@@H]3CCCC[C@H]3[NH]2)[O]C1=O,HD-MB03,cell growth or viability,,,7 days,IC50,2.33 µM
O=C(O)c1ccc(/C=C/c2nc3ccccc3c(=O)n2-c2cccc(O)c2)cc1,Enterococcus faecium,microbial growth,broth dilution,NCTC7171,,MIC,64 µg/mL
COC(=O)c1cc(-c2cccc(NC(=O)Nc3cccc(F)c3)c2)on1,Mycobacteroides chelonae,microbial growth,broth dilution,ATCC35752,48 h,MIC,> 64 µg/mL
